From PubChem BioAssay AID2430 (Vanderbilt High Throughput Screening Facility, 2010)
Active and inactive are the calls of the source. How the calls were made is not given here.

Target: Muscarinic acetylcholine receptor M2 (Homo sapiens) (UniProt P08172)
Assay: M2 receptor positive allosteric modulation off-target check, dose response, selectivity assay for M1 muscarinic PAM project, cell-based, CHO-K1 M2/Gqi5, Fluo-4 calcium, ACh EC20 (AID 2430)
Conditions: CHO-K1 M2/Gqi5 calcium Fluo-4, ACh EC20 PAM mode; series mostly up to 30 µM; percent of max ACh response: at the top concentration
Method in brief: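 Measured by – calcium flux measured with Fluo-4 fluorescent dye · System – CHO-K1 cells transfected with human M2 receptor and Gqi5 · Incubation – 37 °C dye loading, 1.5 min compound, 50 s ACh, 25 °C · Buffer or medium – HEPES- and probenecid-supplemented HBSS, pH 7.4 · Dosing – test compound with 0.3% DMSO final · Reagent – ACh near EC20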

Muscarinic acetylcholine receptor M2 (Homo sapiens), sequence (P08172 whole entry, looked up): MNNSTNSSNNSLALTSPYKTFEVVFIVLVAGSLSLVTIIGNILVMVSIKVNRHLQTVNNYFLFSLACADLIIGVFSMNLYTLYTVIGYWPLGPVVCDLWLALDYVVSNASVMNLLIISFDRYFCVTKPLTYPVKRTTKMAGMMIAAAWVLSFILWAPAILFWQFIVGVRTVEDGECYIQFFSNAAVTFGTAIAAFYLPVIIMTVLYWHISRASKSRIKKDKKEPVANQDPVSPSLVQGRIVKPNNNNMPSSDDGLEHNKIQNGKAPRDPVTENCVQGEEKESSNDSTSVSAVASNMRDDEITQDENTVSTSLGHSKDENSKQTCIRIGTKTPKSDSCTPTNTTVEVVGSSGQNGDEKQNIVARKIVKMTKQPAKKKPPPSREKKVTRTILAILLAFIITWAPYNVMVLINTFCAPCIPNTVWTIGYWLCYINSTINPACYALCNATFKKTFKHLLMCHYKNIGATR

Percent of max ACh response, inactive:
Cn1cc(-c2cc(F)c(CN3C(=O)C(=O)c4ccccc43)c(F)c2)cn1 23.3%
Cn1cc(-c2ccc(CN3C(=O)C(=O)c4ccccc43)c(F)c2)cn1 26.4%
O=C1C(=O)N(Cc2ccc(Oc3ccccc3)cc2)c2ccc(OC(F)(F)F)cc21 10.6%
Cc1cc(NC(=O)CS(=O)(=O)c2cn(Cc3cc(Br)ccc3F)c3ccccc23)no1 13.4%
